Here are results for 22 molecules from ChEMBL document CHEMBL1121868, “Synthesis and biological effects of acyclic pyrimidine nucleoside analogues” (J Med Chem, 1981).

Type in all cases: functional, organism-based
Test [1] concerns Escherichia coli. As to the kind of experiment: In vitro inhibition of Escherichia coli K-12 growth.
For test [2], the system named is Escherichia coli. As to the kind of experiment: In vitro concentration required for growth inhibition of Escherichia coli K-12 strain resistant to 10e-3 M 5-flourouracil. A digest of the protocol: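 In vitro growth assay on an E. coli K-12 strain resistant to 10^-3 M 5-fluorouracil. IC50 is the concentration giving 50% inhibition of E. coli K-12 growth. The growth procedure follows earlier published methods.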

Test [3] relates to Escherichia coli. Put plainly: In vitro concentration required for growth inhibition of 5-fluorouracil resistant strain of Escherichia coli in presence of 2'-deoxycytidine metabolite at 10e-3 M concentration.
The subject of test [4] is Escherichia coli. Put plainly: In vitro concentration required for growth inhibition of 5-fluorouracil resistant strain of Escherichia coli in presence of 2'-deoxyuridine metabolite at 10e-3 M concentration.
Test [5] deals with Escherichia coli. Put plainly: In vitro concentration required for growth inhibition of 5-fluorouracil resistant strain of Escherichia coli in presence of cytidine metabolite at 10e-3 M concentration.
For test [6], the system named is Escherichia coli. As to the kind of experiment: In vitro concentration required for growth inhibition of 5-fluorouracil resistant strain of Escherichia coli in presence of cytosine metabolite at 10e-3 M concentration.
Test [7] has as its system Escherichia coli. As to the kind of experiment: In vitro concentration required for growth inhibition of 5-fluorouracil resistant strain of Escherichia coli in presence of thymidine metabolite at 10e-3 M concentration.
Test [8] relates to Escherichia coli. Put plainly: In vitro concentration required for growth inhibition of 5-fluorouracil resistant strain of Escherichia coli in presence of thymine metabolite at 10e-3 M concentration.
Test [9] has as its system Escherichia coli. As to the kind of experiment: In vitro concentration required for growth inhibition of 5-fluorouracil resistant strain of Escherichia coli in presence of uracil metabolite at 10e-3 M concentration.
Test [10] deals with Escherichia coli. Put plainly: In vitro concentration required for growth inhibition of 5-fluorouracil resistant strain of Escherichia coli in presence of uridine metabolite at 10e-3 M concentration.

What is called IC50 is the concentration needed to halve the response being measured.

Consider `Nc1ccn(COCCOC(=O)c2ccccc2)c(=O)n1`, for which, in the test on Escherichia coli [1], half-maximal inhibition (IC50) required 900 µM. Molecule `O=C(OCCOCn1ccc(=O)[nH]c1=O)c1ccccc1` gave a 50% inhibitory concentration (IC50) with Escherichia coli [1] of 100 µM.

Regarding `CC(=O)Nc1ccn(COCCO)c(=O)n1`, the IC50 in the test with Escherichia coli [1] is above 1000 µM.

On to `CN(C)c1ccn(C)c(=O)n1`, for which the IC50 in the test on Escherichia coli [1] turned out to be 80 µM. The same measure, in the same setting: under `Cc1cn(COCCOC(=O)c2ccccc2)c(=O)[nH]c1=O` stands 860 µM. Still for that read-out and setting: under `Cn1ccc(=O)n(C)c1=O` stands 15 µM.

Take `O=C(OCCOCn1cc(F)c(=O)[nH]c1=O)c1ccccc1`: the IC50 in the test with Escherichia coli [1] stood at 9 µM; in the test with Escherichia coli [2], 180 µM. With `Cc1cn(COCCN)c(=O)[nH]c1=O`, it took 310 µM to reach half-maximal inhibition in the test on Escherichia coli [1] (IC50). On the same count and under the same terms, in the case of `CC(=O)Nc1ccn(COCCN=[N+]=[N-])c(=O)n1` it was above 1000 µM; in that of `O=c1ccn(COCCO)c(=O)[nH]1`, 320 µM; in that of `CC(=O)Nc1ccn(COCCOC(=O)Oc2ccccc2)c(=O)n1`, above 1000 µM. Regarding `Cc1cn(COCCN=[N+]=[N-])c(=O)[nH]c1=O`, the concentration for half-maximal inhibition (IC50) in the test on Escherichia coli [1] worked out at 250 µM. As for `Cc1cn(COCCO)c(=O)[nH]c1=O`, the IC50 in the test with Escherichia coli [1] was above 1000 µM. Same read-out and setting: in the case of `COc1ccn(C)c(=O)n1` it was 61 µM.

In the case of `O=c1[nH]c(=O)n(COCCO)cc1F`, the IC50 in the test on Escherichia coli [3] came to 9.5 µM; with Escherichia coli [4], 370 µM; with Escherichia coli [5], 9.1 µM; with Escherichia coli [6], 7.4 µM; with Escherichia coli [7], 1000 µM; in the test on Escherichia coli [8], 730 µM. Moreover, the half-maximal inhibitory concentration (IC50) came out at 8.4 µM in the test on Escherichia coli [9], 240 µM in the test with Escherichia coli [10], 1.2 µM in the test on Escherichia coli [1] and 4.2 µM in the test with Escherichia coli [2]. The molecule `CC(C)n1ccc(N)nc1=O` gave a concentration for half-maximal inhibition (IC50) with Escherichia coli [1] above 1000 µM. The same measure, in the same setting: under `[N-]=[N+]=NCCOCn1ccc(N)nc1=O` stands 440 µM.

`Nc1ccn(COCCO)c(=O)n1` came in with an IC50 with Escherichia coli [1] of 87 µM. On the same count and under the same terms, in the case of `NCCOCn1ccc(N)nc1=O` it was above 1000 µM; in that of `NC(=O)OCCOCn1ccc(N)nc1=O`, 910 µM. Same read-out and setting: under `CC(=O)C(C)n1ccc(N)nc1=O` (configuration not stated) stands 560 µM; under `CCCCCCC(C(C)=O)n1ccc(N)nc1=O` (configuration not stated), 30 µM.
